Most compounds without a hit are left out; they make up all but 0.92% or so of the library.
FN deposition inh: fibronectin deposition inhibition. AH1F fibroblasts, Alexa488-fibronectin deposition fluorescence, overnight. 0.086% of 350,000 active. inhibition, % at 12.6 µM. AID 743247;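 active = mean inhibition across replicates of 30% or more, regardless of how many single replicates reach that level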;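 note: positive control wells lacked labelled fibronectin entirely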
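Assay system: AH1F fibroblast monolayer, labelled fibronectin deposition. Amount: 10000 cells per well. Also added: labelled fibronectin 24 nM. Compound: single-point pinned compound. Incubation: cell attachment 1 h, compound and FN exposure overnight. Detection: fluorescence after three HBSS washes, excitation 485 nm, emission 525 nm. Read-out: inhibition of fibronectin deposition signal.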
N-glyco inh: blocks N-linked glycosylation in D54 reporter cells; reporter increase, % at 12.5 µM; D54 ERlucT glycosylation luciferase reporter, 24 h; percent of 100 nM tunicamycin response; 0.23% of 360,000 active; AID 588692;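 active = mean luciferase reporter signal, scaled so untreated is 0 and the glycosylation-blocking control 100, at or above a set limit in every replicate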;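 note: luciferase carries N-glycosylation sites so blocking glycosylation raises the light; 0% = median of neutral control wells and 100% = median of 100 nM tunicamycin wells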
MLL AF4-AF9 inh: inhibitors of human MLL-AF4/AF9 interaction | P42568 | AlphaScreen, biotin-AF4 peptide binding to FLAG-AF9 | inhibition, % at 10 µM | 0.47% of 350,000 active | AID 651704;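 active = every replicate reaching a set inhibition limit, whatever the replicate mean, cut at about 25% in these data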;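 note: 0% = plate neutral control median and 100% = total signal loss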
RAD52 anneal inh: blocks human RAD52 DNA annealing; P43351; recombinant RAD52 DNA annealing, FRET fluorescence; inhibition, % at 18.7 µM; 0.46% of 360,000 active;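 active = every replicate showing at least 50% inhibition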
RAD54 branch: RAD54 (human) branch migration inhibition; RAD54 Holliday junction branch migration, FAM/BHQ fluorescence; inhibition, % at 10.4 µM; 0.14% of 360,000 active; AID 602329;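 active = mean normalized replicate activity at least 40 and at least half of replicates scoring 40 or more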;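 note: 0% = median of neutral control wells and 100% = median of positive control wells; inhibitors cause a drop in the FAM fluorescence signal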
Target sequence (Q92698 whole entry, looked up): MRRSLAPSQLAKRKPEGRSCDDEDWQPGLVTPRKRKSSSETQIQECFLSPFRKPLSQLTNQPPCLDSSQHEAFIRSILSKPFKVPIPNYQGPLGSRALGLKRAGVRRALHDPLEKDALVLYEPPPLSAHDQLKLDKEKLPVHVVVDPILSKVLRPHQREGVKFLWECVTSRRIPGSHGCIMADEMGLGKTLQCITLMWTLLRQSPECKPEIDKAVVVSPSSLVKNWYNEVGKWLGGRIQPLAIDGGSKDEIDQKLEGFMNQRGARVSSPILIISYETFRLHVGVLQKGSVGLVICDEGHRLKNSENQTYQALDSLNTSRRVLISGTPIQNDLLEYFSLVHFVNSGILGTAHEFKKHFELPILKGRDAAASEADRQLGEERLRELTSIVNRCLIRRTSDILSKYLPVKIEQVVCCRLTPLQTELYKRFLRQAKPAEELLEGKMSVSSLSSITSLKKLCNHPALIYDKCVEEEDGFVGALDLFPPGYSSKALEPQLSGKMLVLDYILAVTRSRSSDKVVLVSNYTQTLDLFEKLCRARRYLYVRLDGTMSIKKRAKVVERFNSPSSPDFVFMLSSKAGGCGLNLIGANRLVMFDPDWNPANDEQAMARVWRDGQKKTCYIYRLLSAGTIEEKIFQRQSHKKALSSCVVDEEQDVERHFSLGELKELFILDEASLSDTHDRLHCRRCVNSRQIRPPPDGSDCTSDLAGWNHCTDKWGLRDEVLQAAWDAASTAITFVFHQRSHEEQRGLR
Numbers without * were called inactive; ? = inconclusive; / = no result given; ! = repeats disagree.

SMILES	FN deposition inh	N-glyco inh	MLL AF4-AF9 inh	RAD52 anneal inh	RAD54 branch
O=C(C[C@@H]1CC[C@H](NC(=O)Nc2cc(F)ccc2F)[C@@H](CO)O1)NCc1ccc2c(c1)OCO2	-9	/	-15	13	-9
C[C@H]1CN([C@@H](C)CO)C(=O)c2c(c3ccccc3n2C)-c2ccccc2CO[C@@H]1CN(C)C(=O)CCN(C)C	-3	/	-3	59*	8
COc1ccc(Cl)cc1NC(=O)CSc1nc(Nc2ccccc2)nc(N2CCOCC2)n1	31*	-9	-1	-9	7
C/C=C/c1ccc([C@@H]2[C@H](CO)N(S(C)(=O)=O)C23CN(C(=O)CC)C3)cc1	/	/	2	-10	/
CCN1C(=O)Nc2cccc3cccc1c23	4	30*	1	-3	2
c1ccc2[nH]c(SCc3cn4cccnc4n3)nc2c1	31*	1	/	/	/
COc1cc([C@H]2c3[nH]c4ccccc4c3C[C@H]3C(=O)N4[C@@H](c5cc(OC)c(OC)c(OC)c5)c5[nH]c6ccccc6c5C[C@H]4C(=O)N23)cc(OC)c1OC	/	20	/	/	-2
CCN(CC)CCN(C(=O)c1ccc(C(=O)c2ccccc2)cc1)c1nc2cc3c(cc2s1)OCO3	-1	0	3	-13	-1
c1ccc(C2=Nn3c(nnc3-c3n[nH]c4c3CCC4)SC2)cc1	/	38*	/	/	2
CCCCCCCCCCOC(=O)Cn1c(COc2ccccc2C)[n+](C)c2ccccc21	/	8	/	83*	?
C[C@H]1CCCCO[C@H](CN(C)S(=O)(=O)c2cccs2)[C@@H](C)CN([C@@H](C)CO)C(=O)c2cc(NS(=O)(=O)c3cn(C)cn3)ccc2O1	-16	/	1	59*	-2
C[C@H]1CN([C@@H](C)CO)C(=O)c2cc(-c3ccccc3)cnc2O[C@@H]1CN(C)C(=O)C1CCCCC1	/	/	1	-6	/
COc1ccc(CN(C)C[C@@H]2Oc3ccc(NC(=O)Nc4ccccc4)cc3C(=O)N([C@@H](C)CO)C[C@H]2C)cc1	/	/	-6	17	53*
O=C(c1ccccc1F)N1C[C@@H]2O[C@H](CNS(=O)(=O)c3ccccc3)CC[C@@H]21	/	/	-4	59*	/
CC1=NN(c2ccccc2)C(=O)/C1=C\C=C\c1ccccc1	-6	11	5	-9	-7
OCCCN=c1cc(-c2ccccc2)oc2ccc(Cl)cc12	/	58*	/	/	/
COc1ccc(-c2cc3ccccc3oc2=O)cc1NC(=S)NC(=O)c1ccc2c(c1)OCCO2	4	70*	/	/	16
Cc1c(NC(=O)c2ccc3nsnc3c2)cccc1[N+](=O)[O-]	33*	-1	0	-4	-3
CC(C)C1CC(CCNCc2ccc3c(c2)OCO3)(c2ccccc2)CCO1 (centres undefined)	0	-2	5	4	/
O=C(C[C@H]1CC[C@H]2[C@@H](COC[C@@H](O)CN2S(=O)(=O)c2ccccc2)O1)Nc1ccc(-c2ccccc2)cc1	2	/	-4	3	-10
CCCCCCCCCCOC(=O)Cn1c(COc2ccc(OC)cc2)[n+](C)c2ccccc21	/	19	/	/	58*!
CN1CCN(C(=O)C[C@@H]2CC[C@H]3[C@H](COc4ccc(NC(=O)C5CCCC5)cc4C(=O)N3C)O2)CC1	0	/	-3	-1	/
CC(CCc1ccccc1)NC(=O)c1ccc(NC(=O)c2cccc(Br)c2)cc1 (centres undefined)	0	-4	/	/	-2
COc1ccc2c3c([nH]c2c1)[C@@H](CO)N(C(=O)c1ccncc1)CC31CN(C(=O)CC2CC2)C1	/	/	-6	/	/
C(=N\Nc1nc2ccccc2[nH]1)/C1CCCCC1	-10	-1	26*	-4	/
SMILES	FN deposition inh	N-glyco inh	MLL AF4-AF9 inh	RAD52 anneal inh	RAD54 branch
C[C@@H]1CN([C@@H](C)CO)C(=O)c2cc(NC(=O)Nc3cccc4ccccc34)ccc2O[C@H]1CN(C)C(=O)Nc1ccc(F)cc1	/	/	-1	1	-1
Nc1ccc(N=Nc2ccccc2)c(N)n1	3	-2	34*	11	9
CN(C)C(=O)C[C@H]1CC[C@@H]2[C@H](COC[C@H](O)CN2C(=O)C2CCCC2)O1	3	/	/	/	3
CCOC(=O)c1cc([N+](=O)[O-])cc([N+](=O)[O-])c1Sc1ncnc2nc[nH]c12	2	99*	-5	-11	/
COc1ccc2c3c([nH]c2c1)[C@H](CO)N(C(=O)NC(C)C)CC31CN(Cc2ccccc2)C1	/	/	26*	11	/
CNC[C@@H]1Oc2ccc(NS(=O)(=O)c3cccs3)cc2CC(=O)N([C@H](C)CO)C[C@H]1C	-16	/	-2	7	12
C[C@@H]1CCCCO[C@H](CN(C)C(=O)Nc2ccccc2)[C@@H](C)CN([C@@H](C)CO)C(=O)c2cc(NS(C)(=O)=O)ccc2O1	-1	/	-5	7	-3
Cc1ccc(NC(=O)N(CCCN2CCOCC2)Cc2cccnc2)cc1C	4	0	39*	-2	3
CC(C)NC(=O)Nc1ccc2c(c1)C(=O)N([C@H](C)CO)C[C@@H](C)[C@H](CN(C)C(=O)c1ccccc1)OCCCC[C@H](C)O2	/	/	-3	-7	-5
COc1ccc(-c2ccc(C3[C@@H]4CN(Cc5cc(OC)cc(OC)c5)C[C@H]3N4)cc2)cc1 (some centres undefined)	17	/	12	66*	/
Cc1ccc(C(c2cc(Cl)c3cccnc3c2O)N2CCN(C)CC2)cc1 (centres undefined)	/	43*	/	/	8
O=C(NC1Cc2ccccc2C1)[C@@H]1[C@@H](CO)[C@@H]2Cn3c(ccc(C4=CCCC4)c3=O)[C@H]1N2	/	/	1	-36	-3
COc1ccc(NC(=O)Nc2ccc3c(c2)C(=O)N([C@@H](C)CO)C[C@H](C)[C@H](CN(C)Cc2ccccc2)OCCCC[C@H](C)O3)cc1	5	/	10	57*	3
O=C(CSc1ncnc2nc[nH]c12)c1ccc([N+](=O)[O-])cc1	2	45*	-2	3	/
COc1ccc(NC(=O)C(Cl)=C(Cl)Cl)cn1	19	0	0	-14	/
CCC(=O)Nc1ccc2c(c1)C(=O)N(C)C[C@H](OC)[C@H](C)CN(C(=O)NC(C)C)[C@H](C)CO2	-9	/	0	-26	2
CC(=O)Nc1ccc(/C(C)=N/Nc2nc(Nc3ccccc3)nc(N3CCOCC3)n2)cc1	-2	-9	5	-4	/
Cc1cccc(-c2n[nH]c(S(C)(=O)=O)c2C#N)c1	1	0	97*	-9	/
C[C@@H]1CCCCO[C@H](CN(C)Cc2ccccc2)[C@H](C)CN([C@@H](C)CO)C(=O)c2cc(NC(=O)Nc3ccc(F)cc3)ccc2O1	/	/	9	53*	5
COc1ccc(NC(=O)Nc2ccc3c(c2)C(=O)N([C@H](C)CO)C[C@@H](C)[C@@H](CN(C)Cc2ccccc2)OCCCC[C@H](C)O3)cc1	-12	/	-4	51*	0
CCn1cc(/C=C(\NC(=O)c2cc(OC)c(OC)c(OC)c2)C(=O)NCCN2CCOCC2)c2ccccc21	-13	1	2	-31	/
